# Bioassay records deposited in PubChem by several laboratories.
# TPT1 inh = inhibitors of Candida albicans tRNA 2'-phosphotransferase TPT1; recombinant caTPT1, FP RNA substrate dephosphorylation; inhibition, % at 5 µM; 0.81% of 300,000 active; AID 1962;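 active = inhibition above the mean of all tested compounds plus 3 SD, set per screening campaign, cut at about 24% in these data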;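 note: plate controls were DMSO alone for no effect and ferristatin control at 100 nM for full effect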
# HNF4A DNA FP = change in binding of human HNF4 alpha to DNA; P41235; HNF4a-FITC DNA binding, fluorescence polarization, 1 h; activity change, % at 10 µM; 0.3% of 360,000 active; AID 1224865; in the data active = activity change above about 30%, passing the limit was not always enough
# Rpn11 inh = blocks the human proteasome subunit Rpn11; inhibition, % at 20 µM; human 26S proteasome, Ub4-pepOG fluorescence polarization; 20S core pre-blocked with epoxomicin; 0.59% of 360,000 active;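 active = inhibition at 20 µM, scaled to each plate's controls, above about 33%, limit read from the data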
# Target sequence (O00487 whole entry, looked up): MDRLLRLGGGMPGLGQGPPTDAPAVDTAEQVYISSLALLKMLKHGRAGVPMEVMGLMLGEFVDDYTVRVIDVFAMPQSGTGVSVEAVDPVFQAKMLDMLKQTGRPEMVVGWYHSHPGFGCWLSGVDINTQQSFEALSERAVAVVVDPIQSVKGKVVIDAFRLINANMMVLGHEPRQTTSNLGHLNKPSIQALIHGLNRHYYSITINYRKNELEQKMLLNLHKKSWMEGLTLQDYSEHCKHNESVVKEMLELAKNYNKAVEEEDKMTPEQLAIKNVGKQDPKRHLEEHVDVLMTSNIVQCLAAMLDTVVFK
# CSN inh = CSN deneddylation inhibition; Q92905; Purified CSN, SCF-Nedd8-OG deneddylation, fluorescence polarization; inhibition, % at 12.5 µM; 0.38% of 360,000 active; AID 651999;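 active = pattern-corrected inhibition above about 35%, with an unprinted fluorescence ratio check between 0.5 and 1.5, limit read from the data, passing the limit was not always enough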;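 note: 0% = enzyme with substrate and 100% = substrate without enzyme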
#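 Assay system: purified human Csn5 enzyme expressed in HEK293T cells; Input: 0.24 nM Csn5 enzyme, final concentration; Reagent: 10 nM SCFSkp2-Nedd8OG; Compound dosing: 12.5 µM single point; Times: reaction 90 min, room temperature; Technique: fluorescence polarization readout.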
# NadD inh = blocks S. aureus nicotinate mononucleotide adenylyltransferase | purified NadD enzyme, colorimetric absorbance read-out | inhibition, % at 20 µM | 0.78% of 360,000 active | AID 602399; in the data active = inhibition above about 26%
# PP1 counter = PP1-alpha (human) inhibition in PP5 counter-screen; P62136; purified PP1alpha, OMFP fluorescence; inhibition, % at 6.7 µM; 0.9% of 320,000 active; AID 2235;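 active = inhibition above the mean inhibition of all tested compounds plus 3 SD, computed separately for each screening campaign, cut at about 15% in these data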
# Target sequence (P62136 whole entry, looked up): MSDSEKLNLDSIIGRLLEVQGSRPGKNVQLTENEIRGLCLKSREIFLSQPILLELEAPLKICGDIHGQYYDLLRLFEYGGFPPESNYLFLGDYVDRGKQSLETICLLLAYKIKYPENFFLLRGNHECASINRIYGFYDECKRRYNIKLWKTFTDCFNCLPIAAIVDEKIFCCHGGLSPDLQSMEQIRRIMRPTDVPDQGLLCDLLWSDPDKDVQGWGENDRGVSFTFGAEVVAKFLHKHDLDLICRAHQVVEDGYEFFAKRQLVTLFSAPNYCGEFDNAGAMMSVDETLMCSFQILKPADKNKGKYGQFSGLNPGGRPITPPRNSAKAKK
# CSN deneddyl val = validation of inhibitors of human CSN-mediated cullin deneddylation. shares compounds with CSN inh. Csn5 deneddylation of SCF-Nedd8OG, fluorescence polarization, 90 min. inhibition, % at 16.6 µM. 62% of 540 active; in the data active = inhibition above about 50%;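 note: 0% = DMSO with enzyme and 100% = no enzyme wells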
# MMP-2 counter = blocks human MMP-2 in a CSN deneddylation counter-screen. shares compounds with CSN inh. 33% of 540 active. recombinant MMP-2, FRET substrate fluorescence, 60 min. inhibition, % at 16.6 µM;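 active = corrected plate-normalized z-score of 5 or more, or -5 or less, or inhibition of 15% or more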;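 note: plate controls were DMSO wells with enzyme for no effect and buffer wells lacking MMP-2 for full effect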
# Thrombin counter = thrombin (bovine) inhibition, counter-screen for CSN hits; shares compounds with CSN inh; bovine thrombin cleavage of Ub4-pepOG, fluorescence polarization; inhibition, % at 16.6 µM; 49% of 540 active; AID 720656;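 active = inhibition at or above a set limit, with a fluorescence interference ratio between 0.5 and a set maximum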
# Active calls of the source: *; . = not tested or not shown; + = active, no number. Rows were chosen to be rich in hits. Some 2.7% of all compounds tested hit in one or more screens of this group.
SMILES,TPT1 inh,HNF4A DNA FP,Rpn11 inh,CSN inh,NadD inh,PP1 counter,CSN deneddyl val,MMP-2 counter,Thrombin counter
CC(C)Nc1nc(SC(C)C(=O)Nc2ccccc2)nc(N(C)C)n1 (centres undefined),1,3,-1,-2,-4,3,.,.,.
CN(C)c1ccc(-c2ccnc3c2CC(C)(C(=O)Nc2ccccc2)O3)cc1 (centres undefined),.,-2,2,0,-4,.,.,.,.
Nc1ccc(Cn2ccc3c4c(N)nc(N)nc4ccc32)cc1,.,-5,-2,39*,6,.,93*,0,11
N#C/C(=C/c1ccc(O)c(O)c1)c1nc2ccccc2[nH]1,21,10,.,124*,-3,4,+,-1,55*
Cc1cccc(NC(=O)CN(CC2CCCO2)C(=O)c2cc(S(=O)(=O)N(C)C)ccc2F)c1C (centres undefined),.,-1,1,3,3,.,.,.,.
COc1cccc(-c2nnc3sc(-c4ccccc4)nn23)c1,-1,4,-9,1,0,2,.,.,.
O=C(Nc1cccc(-c2cnc3ccccc3n2)c1)c1cccc(NC(=O)c2ccco2)c1,2,6,74*,41*,15,3,.,1,17*
CC(=O)c1c(C)oc2ccc(NS(=O)(=O)c3ccc(C)cc3)cc12,1,-4,1,1,-5,-4,.,.,.
C/C(=N\NC(=O)CSc1nnc(C)s1)c1ccc(Cl)cc1,-1,-1,1,-3,-6,2,.,.,.
Cc1cc(N2CCN(C)CC2)ccc1NC(=O)c1cccc(S(=O)(=O)N2CCc3ccccc3C2)c1,1,6,24,108*,8,3,53*,8,-10
Cc1cc(C(=O)O)ccc1-c1ccc(/C=C2\NC(=O)N(Cc3ccc(F)cc3)C2=O)o1,1,-17,-8,36*,5,-2,.,17*,16*
CCOC(=O)C1CCCN(C2=NC(=O)/C(=C/c3ccc(OC)cc3)S2)C1 (centres undefined),3,2,0,-4,-3,-1,.,.,.
CN(C)c1ccc2cc(S(=O)(=O)O)cc(O)c2c1,.,-18,-7,35*,2,.,75*,4,1
Cc1ccc(-c2ccc(/C=N/NC(=S)Nc3ccccc3)o2)cc1[N+](=O)[O-],2,-2,5,0,27,4,.,.,.
Cc1nnn(-c2nonc2N)c1C(=O)N/N=C/c1ccccc1O,0,4,14,44*,-1,3,-17,23*,-9
O=C(NCc1cc(C(F)(F)F)ccc1Cl)c1cccc2c1C(=O)c1ccc(N3CCC(N4CCCCC4)CC3)cc1S2(=O)=O,.,140*,.,82*,19,.,-38,-18,46*
Cc1cc(/C=N/NC(=O)C(O)(c2ccccc2)c2ccccc2)c(C)n1-c1cccc(C(=O)O)c1,15,-6,37,41*,21,4,59*,8,7
O=C(O)C(Cc1ccccc1)N1C(=O)/C(=C/c2ccccc2)SC1=S (centres undefined),-2,0,-5,0,3,1,.,.,.
CCC1CCCCN1CCCNC(=O)CCC(=O)N1CCOc2ccccc21 (centres undefined),2,2,-2,1,-1,-3,.,.,.
CCn1nccc1NC(=O)c1csc([C@H]2C[C@H](O)[C@@H](CO)O2)n1,.,-1,-2,-2,-8,.,.,.,.
CCN(CC)CCNc1nc(-c2ccccc2)c2c(c1C#N)CC(C)(C)OC2,-3,0,-1,2,-4,-2,.,.,.
CCCCn1c(NC(=O)c2ccccc2Cl)c(C#N)c2nc3ccccc3nc21,16,64*,23,59*,19,10,98*,2,-36
CC1(C)CC[C@]2(C(=O)n3ccnc3)CC[C@]3(C)[C@H](C(=O)C=C4[C@@]5(C)C=C(C#N)C(=O)C(C)(C)[C@@H]5CC[C@]43C)[C@@H]2C1,.,-19,4,39*,43*,.,56*,0,8
Cc1ccc(S(=O)(=O)Cc2ccc(C(=O)O)o2)cc1,2,-24,-5,35*,-5,-1,64*,22*,6
O=C(CN1C(=O)S/C(=C\c2ccccc2)C1=O)NNC(=O)c1ccccc1O,-1,-1,-6,2,13,12,.,.,.
SMILES,TPT1 inh,HNF4A DNA FP,Rpn11 inh,CSN inh,NadD inh,PP1 counter,CSN deneddyl val,MMP-2 counter,Thrombin counter
CCOC(=O)c1cnn(C)c1NC(=O)c1ccc([N+](=O)[O-])cc1,-1,-1,4,2,4,0,.,.,.
O=C(COc1ccc(Cl)cc1Cl)Nc1ccc(C(=O)Nc2ccccc2C(=O)O)cc1,-1,-5,7,52*,14,1,75*,20*,6
Nc1cccc2c1C(=O)N(C(=O)/C=C/c1cccc(Br)c1)C2=O,.,-10,10,41*,4,.,68*,4,46*
N#C/C(=C\c1cccs1)c1nc2ccccc2[nH]1,8,4,-1,-8,-2,2,.,.,.
O=C(NCc1cccnc1)c1ccc2sc([C@@H]3O[C@H](CO)[C@H](O)[C@H](O)[C@H]3O)nc2c1,.,-3,-7,-2,-2,.,.,.,.
CCOc1ccc(NC(=O)CN(C)C(=O)c2cc(-c3ccco3)nc3ccccc23)cc1OCC,.,0,6,-2,0,.,.,.,.
O=C1C2C(C(=O)N1/N=C/c1cc([N+](=O)[O-])c(O)cc1O)C1C=CC2C12CC2 (centres undefined),-3,-18,-23,36*,4,-2,71,17*,10
CCN(CC)c1ccc(C=Nc2ccc(N(C)C)cc2)c(O)c1,6,104,.,42*,-4,1,128*,-11,37*
O=C(O)c1ccc(-n2cccc2/C=C2/NC(=O)N(c3ccccc3)C2=O)cc1,-1,-64,35,36*,-6,0,71*,20*,-21
O=c1[nH]c(C2CCN(S(=O)(=O)c3ccc4c(c3)OCCO4)CC2)nc2c1nnn2Cc1ccccc1,.,-2,-15,1,2,.,.,.,.
CC1(C)Cc2c(cnn2-c2cccc(F)c2)C(NC(=O)Cn2cccn2)C1 (centres undefined),.,0,0,5,-2,.,.,.,.
Cc1ccc(-c2nn3c(C)nnc3s2)cc1NC(=O)c1ccc(-c2ccc(Cl)cc2Cl)o1,9,104*,+,124*,0,4,112*,1,4
O=C1[C@@H](Oc2ccccc2)[C@@H](c2cnc3ccccc3c2)N1c1ccccc1,.,-1,2,-4,8,.,.,.,.
Cc1ccc(C)c(COC(=O)c2cc(S(=O)(=O)N3CCCCC3)ccc2N2CCOCC2)c1,0,0,-6,0,-10,-2,.,.,.
NC(=O)[C@@H]1[C@@H]2C(=O)N(c3ccc(F)cc3)C(=O)[C@@H]2[C@H]2C=Cc3ccccc3N21,7,12,12,3,12,-3,.,.,.
O=C1/C(=C/c2ccc(O)c(O)c2)SC(=S)N1Nc1ccccc1,.,28,.,54*,1,.,47,18*,54*
